Assay results reported in ChEMBL document CHEMBL4152262, “Design, synthesis and evaluation of novel multi-target-directed ligands for treatment of Alzheimer's disease based on coumarin and lipoic acid scaffolds” (Eur J Med Chem, 2018).

Experiments:
PC-12 [1] = experiment: Cytotoxicity against rat PC12 cells assessed as effect on cell viability at 1 to 50 uM by MTT assay; format: cell-based; details: pc-12, 50 µM
[2] = target: Amyloid-beta precursor protein (Homo sapiens) (UniProt P05067); experiment: Inhibition of amyloid beta (1 to 42) (unknown origin) self-induced aggregation at 100 uM incubated for 48 hrs by thioflavin-T fluorescence assay relative to control
PC-12 [3] = experiment: Inhibition of H2O2-induced ROS generation in rat PC12 cells assessed as intracellular ROS level at 10 uM preincubated for 6 hrs followed by H2O2 addition measured after 18 hrs by DCFH-DA staining based fluorimetric method relative to control; format: functional; design: scale not given: the % may be the effect or the level left
Procedure, shortened: (§1)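 PC12 cells at 1×10^4/well in RPMI with 10% FBS and penicillin/streptomycin, 24 h at 37 °C, 5% CO2. Test samples (1, 5, 10, 50 µM; ≤0.5% DMSO) for 6 h, PBS wash, then H2O2 150 µM for 18 h. Loaded with 10 µM DCFH-DA for 30 min at 37 °C in the dark, washed twice. DCF fluorescence read at ex 485/em 528 nm as % of untreated control. Three independent experiments, mean ± SEM.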

Cholinesterase = Cholinesterase (Equus caballus, UniProt P81908); experiment: Inhibition of equine serum BuChE using butyrylthiocholine iodide as substrate pretreated for 5 mins followed by substrate addition by Ellman's method
Procedure, shortened: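 Ellman assay with horse serum BuChE (5 IU/mL) in 0.1 M phosphate buffer pH 8.0 with DTNB. Compound was preincubated with enzyme 5 min, then butyrylthiocholine iodide was added. Absorbance read at 412 nm. IC50 from a log concentration vs % inhibition curve; triplicate runs.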

PC-12 [4] = experiment: Neuroprotection against H2O2-induced cell death in rat PC12 cells assessed as cell viability at 50 uM preincubated for 3 hrs followed by H2O2 stimulation measured after 2 hrs by MTT assay (reference value: 25.2 to 41.8%); format: functional; details: read-out: Activity
PC-12 [5] = experiment: Inhibition of H2O2-induced ROS generation in rat PC12 cells preincubated for 6 hrs followed by H2O2 addition measured after 18 hrs by DCFH-DA staining based fluorimetric method; format: functional, cell-based; procedure, shortened: as §1
PC-12 [6] = experiment: Neuroprotection against H2O2-induced cell death in rat PC12 cells assessed as cell viability at 10 uM preincubated for 3 hrs followed by H2O2 stimulation measured after 2 hrs by MTT assay (reference value: 25.2 to 41.8%); format: functional; details: read-out: Activity
PC-12 [7] = experiment: Inhibition of H2O2-induced ROS generation in rat PC12 cells assessed as intracellular ROS level at 5 uM preincubated for 6 hrs followed by H2O2 addition measured after 18 hrs by DCFH-DA staining based fluorimetric method relative to control; format: functional; design: scale not given: the % may be the effect or the level left; procedure, shortened: as §1
PC-12 [8] = experiment: Neuroprotection against H2O2-induced cell death in rat PC12 cells assessed as cell viability at 0.1 uM preincubated for 3 hrs followed by H2O2 stimulation measured after 2 hrs by MTT assay (reference value: 25.2 to 41.8%); format: functional; details: read-out: Activity
Acetylcholinesterase = Acetylcholinesterase (Electrophorus electricus, UniProt O42275); experiment: Inhibition of electric eel AChE using acetylthiocholine iodide as substrate pretreated for 5 mins followed by substrate addition by Ellman's method
PC-12 [9] = experiment: Inhibition of H2O2-induced ROS generation in rat PC12 cells assessed as intracellular ROS level at 50 uM preincubated for 6 hrs followed by H2O2 addition measured after 18 hrs by DCFH-DA staining based fluorimetric method relative to control; format: functional; design: scale not given: the % may be the effect or the level left; procedure, shortened: as §1
SH-SY5Y [10] = experiment: Neuroprotection against H2O2-induced cell death in human SH-SY5Y cells assessed as cell viability at 50 uM preincubated for 3 hrs followed by H2O2 addition measured after 24 hrs by MTT assay relative to control; format: functional; details: read-out: Activity
Procedure, shortened: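 SH-SY5Y cells grown in DMEM with 10% FBS, 1% L-glutamine and antibiotics, 5×10^3/well. Compound (10 or 50 µM) for 3 h before 250 µM H2O2, then 24 h incubation. MTT read at 570 nm after DMSO solubilization. Viability as blank-corrected % of untreated control; three independent experiments, mean ± SEM.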

SH-SY5Y [11] = experiment: Inhibition of amyloid beta (1 to 42) (unknown origin)-induced cell death in human SH-SY5Y cells assessed as cell viability at 50 uM preincubated for 3 hrs followed by amyloid beta (1 to 42) addition measured after 24 hrs by MTT assay relative to control; format: functional; details: read-out: Activity
Procedure, shortened: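 SH-SY5Y cells grown in DMEM with 10% FBS, 1% L-glutamine and antibiotics, seeded at 5×10^3/well. Pretreated 3 h with compound (10 or 50 µM), then Aβ1-42 10 µM added for 24 h. MTT, formazan dissolved in DMSO, A570. Viability as blank-corrected % of untreated control; three independent experiments, mean ± SEM.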

PC-12 [12] = experiment: Neuroprotection against H2O2-induced cell death in rat PC12 cells assessed as cell viability at 5 uM preincubated for 3 hrs followed by H2O2 stimulation measured after 2 hrs by MTT assay (reference value: 25.2 to 41.8%); format: functional; details: read-out: Activity
PC-12 [13] = experiment: Neuroprotection against H2O2-induced cell death in rat PC12 cells assessed as cell viability at 20 uM preincubated for 3 hrs followed by H2O2 stimulation measured after 2 hrs by MTT assay (reference value: 25.2 to 41.8%); format: functional; details: read-out: Activity
PC-12 [14] = experiment: Inhibition of H2O2-induced ROS generation in rat PC12 cells assessed as intracellular ROS level at 1 uM preincubated for 6 hrs followed by H2O2 addition measured after 18 hrs by DCFH-DA staining based fluorimetric method relative to control; format: functional; design: scale not given: the % may be the effect or the level left; procedure, shortened: as §1
PC-12 [15] = experiment: Neuroprotection against H2O2-induced cell death in rat PC12 cells assessed as increase in cell viability preincubated for 3 hrs followed by H2O2 stimulation measured after 2 hrs by MTT assay; format: functional, cell-based
PC-12 [16] = experiment: Neuroprotection against H2O2-induced cell death in rat PC12 cells assessed as cell viability at 1 uM preincubated for 3 hrs followed by H2O2 stimulation measured after 2 hrs by MTT assay (reference value: 25.2 to 41.8%); format: functional; details: read-out: Activity
[17] = Inhibition of soybean 15-LOX assessed as reduction in conversion of linoleic acid to 13-hydroperoxylinoleic acid by spectrophotometric method; design: species or system Glycine max
Procedure, shortened: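 Soybean lipoxygenase type 1-B (final 167 U/mL) with compound (DMSO stock diluted in 0.1 M phosphate buffer pH 8) and linoleic acid (134 mM in ethanol) at room temperature. Formation of 13-hydroperoxylinoleic acid followed spectrophotometrically at 234 nm.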

SH-SY5Y [18] = experiment: Neuroprotection against H2O2-induced cell death in human SH-SY5Y cells assessed as cell viability at 100 uM preincubated for 3 hrs followed by H2O2 addition measured after 24 hrs by MTT assay relative to control; details: read-out: Activity
SH-SY5Y [19] = experiment: Inhibition of amyloid beta (1 to 42) (unknown origin)-induced cell death in human SH-SY5Y cells assessed as cell viability at 100 uM preincubated for 3 hrs followed by amyloid beta (1 to 42) addition measured after 24 hrs by MTT assay relative to control; details: read-out: Activity

Chain of Cholinesterase (P81908 whole entry): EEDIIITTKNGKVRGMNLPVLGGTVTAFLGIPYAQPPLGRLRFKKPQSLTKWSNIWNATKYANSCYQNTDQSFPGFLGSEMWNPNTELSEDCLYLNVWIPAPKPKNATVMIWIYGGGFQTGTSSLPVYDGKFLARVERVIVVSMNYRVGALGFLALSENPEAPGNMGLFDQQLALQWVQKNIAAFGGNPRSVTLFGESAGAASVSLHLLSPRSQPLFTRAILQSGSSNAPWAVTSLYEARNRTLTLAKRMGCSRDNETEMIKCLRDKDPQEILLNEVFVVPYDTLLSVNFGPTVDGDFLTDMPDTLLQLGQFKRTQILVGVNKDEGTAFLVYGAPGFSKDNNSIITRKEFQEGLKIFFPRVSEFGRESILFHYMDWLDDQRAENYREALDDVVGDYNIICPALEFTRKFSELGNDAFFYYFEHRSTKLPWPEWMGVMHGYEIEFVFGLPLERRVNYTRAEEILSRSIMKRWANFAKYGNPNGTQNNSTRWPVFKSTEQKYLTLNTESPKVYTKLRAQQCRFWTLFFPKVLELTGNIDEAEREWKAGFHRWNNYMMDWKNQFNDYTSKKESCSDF
Chain of Acetylcholinesterase (O42275 whole entry): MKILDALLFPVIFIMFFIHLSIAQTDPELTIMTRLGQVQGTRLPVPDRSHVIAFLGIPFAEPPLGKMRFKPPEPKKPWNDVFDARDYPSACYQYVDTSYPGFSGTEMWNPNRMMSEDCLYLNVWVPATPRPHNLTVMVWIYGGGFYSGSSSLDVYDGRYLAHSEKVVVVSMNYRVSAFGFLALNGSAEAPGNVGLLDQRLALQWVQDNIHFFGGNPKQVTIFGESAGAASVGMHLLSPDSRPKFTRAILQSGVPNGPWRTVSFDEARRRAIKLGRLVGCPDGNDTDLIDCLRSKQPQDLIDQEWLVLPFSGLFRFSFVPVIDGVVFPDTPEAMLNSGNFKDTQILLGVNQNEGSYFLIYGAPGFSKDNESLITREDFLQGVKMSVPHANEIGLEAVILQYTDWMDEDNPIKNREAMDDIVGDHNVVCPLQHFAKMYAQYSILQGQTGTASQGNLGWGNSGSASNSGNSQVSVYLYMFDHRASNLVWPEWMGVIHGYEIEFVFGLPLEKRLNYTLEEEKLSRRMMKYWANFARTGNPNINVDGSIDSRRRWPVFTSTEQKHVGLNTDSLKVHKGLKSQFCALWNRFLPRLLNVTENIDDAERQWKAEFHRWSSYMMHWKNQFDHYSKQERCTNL
Chain of Amyloid-beta precursor protein (Homo sapiens) (P05067 whole entry): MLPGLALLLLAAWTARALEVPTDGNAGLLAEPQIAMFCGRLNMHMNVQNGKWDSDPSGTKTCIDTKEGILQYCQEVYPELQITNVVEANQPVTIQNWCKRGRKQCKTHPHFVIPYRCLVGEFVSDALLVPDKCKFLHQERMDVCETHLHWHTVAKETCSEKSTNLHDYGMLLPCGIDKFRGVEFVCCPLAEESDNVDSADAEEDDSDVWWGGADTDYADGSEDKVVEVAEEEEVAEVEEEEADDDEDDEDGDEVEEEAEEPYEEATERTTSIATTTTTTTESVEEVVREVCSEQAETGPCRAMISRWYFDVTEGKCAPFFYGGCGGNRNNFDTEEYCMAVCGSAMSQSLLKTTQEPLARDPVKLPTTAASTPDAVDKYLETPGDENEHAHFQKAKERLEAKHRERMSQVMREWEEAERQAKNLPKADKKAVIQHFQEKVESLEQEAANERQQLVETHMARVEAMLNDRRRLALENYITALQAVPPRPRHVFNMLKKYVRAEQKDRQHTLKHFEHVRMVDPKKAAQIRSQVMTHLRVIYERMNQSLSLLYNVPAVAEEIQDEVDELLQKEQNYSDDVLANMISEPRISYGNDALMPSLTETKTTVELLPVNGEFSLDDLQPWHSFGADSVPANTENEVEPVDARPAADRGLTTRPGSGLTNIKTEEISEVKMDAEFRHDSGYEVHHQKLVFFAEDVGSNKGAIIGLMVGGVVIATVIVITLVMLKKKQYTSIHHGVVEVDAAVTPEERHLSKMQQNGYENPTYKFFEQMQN

Row | SMILES | IC50 (Cholinesterase) [µM] | viability at 50 µM (PC-12 [4]) [%] | viability at 10 µM (PC-12 [6]) [%] | viability at 0.1 µM (PC-12 [8]) [%] | IC50 (Acetylcholinesterase) [µM] | viability at 5 µM (PC-12 [12]) [%] | viability at 20 µM (PC-12 [13]) [%] | Activity (PC-12 [15]) | viability at 1 µM (PC-12 [16]) [%] | IC50 [17] [µM] | also measured
1 | Cc1cc(=O)oc2cc(OCCCn3cc(CNC(=O)CCCCC4CCSS4)nn3)ccc12 (stereo unspecified) | > 100 | 75.4 | 69.4 | 44.8 | 55 | 64.6 | 74.3 | Dose-dependent effect | 54.5 | > 100 | Activity (PC-12 [1]): Non-Toxic; inhibition [2]: 26.6%; Activity (PC-12 [3]): 122.93%; inhibition (PC-12 [5]): Dose-dependent effect; Activity (PC-12 [7]): 131.54%; Activity (PC-12 [9]): 49.24%; viability at 50 µM (SH-SY5Y [10]): 55.6%; viability at 50 µM (SH-SY5Y [11]): 72.9%; Activity (PC-12 [14]): 118.8%
2 | O=C(O)CCCCC1CCSS1 (stereo not drawn) [LIPOIC ACID, ALPHA] | – | – | – | – | – | – | – | – | – | – | Activity (PC-12 [3]): 105.72%; Activity (PC-12 [7]): 110.65%; Activity (PC-12 [9]): 55.9%; Activity (PC-12 [14]): 138.77%
3 | COc1cc2c(cc1OC)C(=O)C(CC1CCN(Cc3ccccc3)CC1)C2 (stereo unspecified) [DONEPEZIL] | – | – | – | – | – | – | – | – | – | – | viability at 100 µM (SH-SY5Y [18]): 33%; viability at 100 µM (SH-SY5Y [19]): 39.9%
4 | O=C(CCCCC1CCSS1)NCc1cn(CCCCOc2ccc3cc(-c4ccc(Cl)cc4)c(=O)oc3c2)nn1 (stereo unspecified) | 52 | 74.9 | 61.8 | 38.8 | > 100 | 52 | 68.4 | Dose-dependent effect | 46.2 | > 100 | –
5 | O=C(CCCCC1CCSS1)NCc1cn(CCCCOc2ccc3cc(-c4ccc(Br)cc4)c(=O)oc3c2)nn1 (stereo unspecified) | > 100 | 47.6 | 42.6 | 34.2 | > 100 | 40.5 | 45 | Dose-dependent effect | 37.4 | > 100 | –
6 | O=C(CCCCC1CCSS1)NCc1cn(CCCOc2ccc3ccc(=O)oc3c2)nn1 (stereo unspecified) | > 100 | 43.5 | 40 | 37.8 | 66.7 | 39.2 | 42.2 | Dose-dependent effect | 37.2 | > 100 | –
7 | CO[C@H]1/C=C/O[C@@]2(C)Oc3c(C)c(O)c4c(O)c(c(/C=N/N5CCN(C)CC5)c(O)c4c3C2=O)NC(=O)/C(C)=C\C=C\[C@H](C)[C@H](O)[C@@H](C)[C@@H](O)[C@@H](C)[C@H](OC(C)=O)[C@@H]1C | – | – | – | – | – | – | – | – | – | – | inhibition [2]: 27.5%
8 | Cc1cc(=O)oc2cc(OCCCCCn3cc(CNC(=O)CCCCC4CCSS4)nn3)ccc12 (stereo unspecified) | > 100 | 73.7 | 66.3 | 45.6 | > 100 | 61 | 70.3 | Dose-dependent effect | 56.5 | > 100 | –
